ChEMBL document CHEMBL3576866, “Discovery of a Cyclic Boronic Acid β-Lactamase Inhibitor (RPX7009) with Utility vs Class A Serine Carbapenemases” (J Med Chem, 2015)

Tests used:
[1] = target: Carbapenem-hydrolyzing beta-lactamase KPC (Klebsiella pneumoniae) (UniProt Q9F663); test: Inhibition of Klebsiella pneumoniae KP1084 KPC-3 assessed as biapenem MIC at 4 ug/ml by broth microdilution method
Klebsiella pneumoniae [2] = test: Inhibition of Klebsiella pneumoniae KP1087 SHV-11 assessed as biapenem MIC at 4 ug/ml by broth microdilution method
Summary of the method: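 CLSI broth microdilution (M07-A9) against clinical K. pneumoniae strain KP1087 (KPC-2, CTX-M-15, SHV-11, TEM-1); carbapenem MIC (μg/mL) read with the inhibitor held at a fixed 4 μg/mL, alongside carbapenem alone.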

Klebsiella pneumoniae [3] = test: Inhibition of Klebsiella pneumoniae KP1008 KPC-2 assessed as meropenem MIC at 4 ug/ml by broth microdilution method
Summary of the method: (§1)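 CLSI broth microdilution (M07-A9, 2012) MIC of the carbapenem against clinical serine carbapenemase-producing strain, tested alone and with the inhibitor held at a fixed 4 μg/mL.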

Klebsiella pneumoniae [4] = test: Inhibition of Klebsiella pneumoniae KP1004 KPC-2 assessed as meropenem MIC at 4 ug/ml by broth microdilution method; summary of the method: as §1
[5] = target: Carbapenem-hydrolyzing beta-lactamase KPC (Klebsiella oxytoca) (UniProt Q848S6); test: Inhibition of Klebsiella oxytoca KX1017 KPC-2 assessed as meropenem MIC at 4 ug/ml by broth microdilution method; summary of the method: as §1
Klebsiella oxytoca [6] = test: Inhibition of Klebsiella oxytoca KX1017 OXA-2 assessed as meropenem MIC at 4 ug/ml by broth microdilution method
Klebsiella oxytoca [7] = test: Inhibition of Klebsiella oxytoca KX1019 OXA-2 assessed as meropenem MIC at 4 ug/ml by broth microdilution method
[8] = target: Beta lactamase TEM-1 (Klebsiella pneumoniae) (UniProt Q7B899); test: Inhibition of Klebsiella pneumoniae KP1087 TEM-1 assessed as meropenem MIC at 4 ug/ml by broth microdilution method; summary of the method: as §1
[9] = target: Beta lactamase TEM-1 (Klebsiella pneumoniae) (UniProt Q7B899); test: Inhibition of Klebsiella pneumoniae KP1084 TEM-1 assessed as meropenem MIC at 4 ug/ml by broth microdilution method; summary of the method: as §1
[10] = Cmax in rat at 100 mg/kg, iv administered as 0.5 hrs infusion by HPLC-MS method; assay type: ADME, organism-based; set-up: dose 100 mg/kg, route intravenous; conditions: in vivo
[11] = target: Urokinase-type plasminogen activator (Homo sapiens, UniProt P00749); test: Inhibition of urokinase (unknown origin) using NGK-pNA as substrate preincubated for 10 mins followed by substrate addition measured for 30 mins by spectrophotometric analysis
Summary of the method: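 Urokinase, from a commercial source, in 50 mM Tris-HCl, pH 8.5, 38 mM NaCl. Mixed with inhibitor at various concentrations for 10 min at 37 °C, then NGK-pNA (listed at 100 μM) added and absorbance monitored for 30 min. Rates were relative to untreated; IC50 is the concentration giving 50% inhibition.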

[12] = Cmax in rat at 300 mg/kg, iv administered as 0.5 hrs infusion by HPLC-MS method; assay type: ADME, organism-based; set-up: dose 300 mg/kg, route intravenous; conditions: in vivo
[13] = Half life in rat at 1000 mg/kg, iv administered as 0.5 hrs infusion by HPLC-MS method; assay type: ADME, organism-based; conditions: in vivo
Klebsiella pneumoniae [14] = test: In vivo inhibition of KPC in Klebsiella pneumoniae KP1074 in Swiss webster neutropenic mouse lung infection model assessed as biapenem deltalog10CFU in lung at 50 mg/kg, ip administered every 2 hrs starting at 2 hrs postinfection measured after 24 hrs; assay type: functional
Klebsiella pneumoniae [15] = test: Inhibition of Klebsiella pneumoniae KP1010 SHV-12 assessed as cefepime MIC at 4 ug/ml by broth microdilution method
Summary of the method: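 CLSI broth microdilution (M07-A9) against clinical strains expressing serine β-lactamases.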

[16] = target: Beta-lactamase (Enterobacter cloacae) (UniProt P05364); test: Inhibition of Enterobacter cloacae ECL1061 AmpC assessed as cefepime MIC at 4 ug/ml by broth microdilution method
Klebsiella oxytoca [17] = test: Inhibition of Klebsiella oxytoca KX1017 OXA-2 assessed as biapenem MIC at 4 ug/ml by broth microdilution method
Klebsiella pneumoniae [18] = test: Inhibition of Klebsiella pneumoniae KP1087 KPC-2 assessed as ertapenem MIC at 4 ug/ml by broth microdilution method; summary of the method: as §1
Klebsiella pneumoniae [19] = test: Inhibition of Klebsiella pneumoniae KP1087 SHV-11 assessed as ertapenem MIC at 4 ug/ml by broth microdilution method; summary of the method: as §1
[20] = target: Carbapenem-hydrolyzing beta-lactamase KPC (Klebsiella oxytoca) (UniProt Q848S6); test: Inhibition of Klebsiella oxytoca KX1019 KPC-2 assessed as ertapenem MIC at 4 ug/ml by broth microdilution method
[21] = target: Beta lactamase TEM-1 (Klebsiella pneumoniae) (UniProt Q7B899); test: Inhibition of Klebsiella pneumoniae KP1083 TEM-1 assessed as imipenem MIC at 4 ug/ml by broth microdilution method
[22] = target: Carbapenem-hydrolyzing beta-lactamase KPC (Klebsiella oxytoca) (UniProt Q848S6); test: Inhibition of Klebsiella oxytoca KX1017 KPC-2 assessed as ertapenem MIC at 4 ug/ml by broth microdilution method
Klebsiella pneumoniae [23] = test: Inhibition of Klebsiella pneumoniae KP1004 KPC-2 assessed as ertapenem MIC at 4 ug/ml by broth microdilution method; summary of the method: as §1
Klebsiella pneumoniae [24] = test: Inhibition of Klebsiella pneumoniae KP1004 SHV-11 assessed as ertapenem MIC at 4 ug/ml by broth microdilution method; summary of the method: as §1
[25] = target: Beta-lactamase (Klebsiella pneumoniae) (UniProt Q93LQ9); test: Inhibition of Klebsiella pneumoniae KP1084 KPC-3 assessed as imipenem MIC at 4 ug/ml by broth microdilution method
[26] = target: T1, Class A carbapenemase (Enterobacter cloacae) (UniProt A7WP95); test: Inhibition of Enterobacter cloacae ECL1058 KPC-3 assessed as imipenem MIC at 4 ug/ml by broth microdilution method
T1 sequence (whole entry): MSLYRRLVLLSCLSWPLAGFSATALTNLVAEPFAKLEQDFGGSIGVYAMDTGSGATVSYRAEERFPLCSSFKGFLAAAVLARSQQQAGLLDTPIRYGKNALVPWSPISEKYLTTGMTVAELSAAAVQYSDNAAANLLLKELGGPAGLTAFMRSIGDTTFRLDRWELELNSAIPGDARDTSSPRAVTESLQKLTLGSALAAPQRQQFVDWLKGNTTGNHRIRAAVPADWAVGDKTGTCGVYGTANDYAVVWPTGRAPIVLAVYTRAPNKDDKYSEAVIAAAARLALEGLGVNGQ

[27] = target: Carbapenem-hydrolyzing beta-lactamase KPC (Klebsiella oxytoca) (UniProt Q848S6); test: Inhibition of Klebsiella oxytoca KX1019 KPC-2 assessed as imipenem MIC at 4 ug/ml by broth microdilution method
Klebsiella oxytoca [28] = test: Inhibition of Klebsiella oxytoca KX1019 OXA-2 assessed as imipenem MIC at 4 ug/ml by broth microdilution method
[29] = Inhibition of Escherichia coli recombinant KPC-2 assessed as substrate nitrocefin degradation preincubated for 10 mins followed by substrate addition measured every 10 secs for 10 mins by spectrophotometric analysis
Summary of the method: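 β-Lactamases purified from overexpressing recombinant E. coli. Enzyme preincubated with inhibitor at varying concentrations for 10 min at room temperature in 50 mM Na phosphate pH 7.0, 0.1 mg/mL BSA. Then 50 μM nitrocefin (final) added and cleavage read at 490 nm every 10 s for 10 min. Ki derived by the Waley method.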

Carbapenem-hydrolyzing beta-lactamase KPC (Klebsiella oxytoca), sequence (Q848S6 whole entry): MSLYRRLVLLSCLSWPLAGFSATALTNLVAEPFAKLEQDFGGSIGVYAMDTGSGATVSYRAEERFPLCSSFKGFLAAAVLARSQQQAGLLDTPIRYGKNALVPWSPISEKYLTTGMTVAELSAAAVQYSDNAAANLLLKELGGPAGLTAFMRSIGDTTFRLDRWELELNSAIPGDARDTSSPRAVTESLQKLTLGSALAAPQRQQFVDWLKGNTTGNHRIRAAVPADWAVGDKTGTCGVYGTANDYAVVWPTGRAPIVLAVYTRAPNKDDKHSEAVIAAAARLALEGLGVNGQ
Beta lactamase TEM-1 (Klebsiella pneumoniae), sequence (Q7B899 as listed by the source): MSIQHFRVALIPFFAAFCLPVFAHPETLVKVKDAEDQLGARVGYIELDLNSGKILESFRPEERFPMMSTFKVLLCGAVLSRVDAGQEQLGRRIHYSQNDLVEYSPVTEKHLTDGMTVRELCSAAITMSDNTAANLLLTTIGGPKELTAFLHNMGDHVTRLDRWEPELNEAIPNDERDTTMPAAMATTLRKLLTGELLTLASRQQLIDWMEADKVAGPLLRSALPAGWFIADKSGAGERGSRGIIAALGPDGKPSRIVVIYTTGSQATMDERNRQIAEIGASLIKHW
Beta-lactamase (Klebsiella pneumoniae), sequence (Q93LQ9 as listed by the source): as the sequence (Q848S6 whole entry) above
Carbapenem-hydrolyzing beta-lactamase KPC (Klebsiella pneumoniae), sequence (Q9F663 whole entry): as the sequence (Q848S6 whole entry) above
Beta-lactamase (Enterobacter cloacae), sequence (P05364 21-381 limits assumed): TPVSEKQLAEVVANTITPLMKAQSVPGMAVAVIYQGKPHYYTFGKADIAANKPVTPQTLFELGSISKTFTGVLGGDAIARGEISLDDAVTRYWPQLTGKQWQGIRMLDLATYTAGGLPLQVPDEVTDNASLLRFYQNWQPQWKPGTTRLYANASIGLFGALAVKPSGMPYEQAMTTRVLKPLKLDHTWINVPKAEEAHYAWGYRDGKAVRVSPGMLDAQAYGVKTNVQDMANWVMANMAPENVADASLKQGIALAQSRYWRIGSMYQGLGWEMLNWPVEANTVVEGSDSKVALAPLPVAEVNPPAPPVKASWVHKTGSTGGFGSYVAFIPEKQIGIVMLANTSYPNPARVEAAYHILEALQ

## O=C(O)C[C@@H]1CC[C@H](NC(=O)Cc2cccs2)B(O)O1 [VABORBACTAM]
[1]
  MIC: 0.25 µg/mL
Klebsiella pneumoniae [2]
  MIC: 0.25 µg/mL
Klebsiella pneumoniae [3]
  MIC: ≤ 0.06 µg/mL
Klebsiella pneumoniae [4]
  MIC: ≤ 0.06 µg/mL
[5]
  MIC: < 0.06 µg/mL
Klebsiella oxytoca [6]
  MIC: < 0.06 µg/mL
Klebsiella oxytoca [7]
  MIC: < 0.06 µg/mL
[8]
  MIC: 1 µg/mL
[9]
  MIC: 0.5 µg/mL
[10]
  Cmax: 231 µg/mL
[11]
  IC50: > 1000 µM
[12]
  Cmax: 735 µg/mL
[13]
  half-life: 24 min
Klebsiella pneumoniae [14]
  deltalog10CFU: -2.19
Klebsiella pneumoniae [15]
  MIC: 0.25 µg/mL
[16]
  MIC: 2 µg/mL
Klebsiella oxytoca [17]
  MIC: < 0.06 µg/mL
Klebsiella pneumoniae [18]
  MIC: 2 µg/mL
Klebsiella pneumoniae [19]
  MIC: 2 µg/mL
[20]
  MIC: 0.25 µg/mL
[21]
  MIC: 0.13 µg/mL
[22]
  MIC: 0.25 µg/mL
Klebsiella pneumoniae [23]
  MIC: ≤ 0.06 µg/mL
Klebsiella pneumoniae [24]
  MIC: ≤ 0.06 µg/mL
[25]
  MIC: 0.25 µg/mL
[26]
  MIC: 0.25 µg/mL
[27]
  MIC: 0.13 µg/mL
Klebsiella oxytoca [28]
  MIC: 0.13 µg/mL
[29]
  Ki: 0.069 µM
